Measurements taken from ChEMBL document CHEMBL2169836 (J Med Chem, 2012).

Assays:
[1] = target: Sodium/hydrogen exchanger 1 (Homo sapiens, UniProt P19634); assay: Inhibition of NHE1 in human HT-29 cells assessed as intracellular pH change after 30 mins; format: cell-based
[2] = Permeability of the compound by PAMPA; format: ADME; conditions: read-out: permeability
In short: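 Donor buffers were set to pH 5.0, 6.2 and 7.4 with NaOH, and ASB7.4 buffer was used as acceptor. Filters (0.45 pore, 125 μm thick) were lipid-coated. A 10 mM DMSO stock was diluted to 41.7 μM in donor buffer. The sandwich was incubated 4 h without stirring. Reference, donor and acceptor concentrations were read in duplicate by UV plate reader, and ratings were assigned from permeation velocity.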

Cytochrome P450 3A4 = Cytochrome P450 3A4 (Homo sapiens, UniProt P08684); assay: Inhibition of CYP3A4 in human liver microsomes using 7-benzyloxy-4-(trifluoromethyl)-coumarin as substrate after 30 mins by LC/MS/MS analysis; format: ADME, Microsome
Cytochrome P450 2D6 = Cytochrome P450 2D6 (Homo sapiens, UniProt P10635); assay: Inhibition of CYP2D6 in human liver microsomes using 3-[2-(N,N-diethyl-N-methylamino)ethyl]-7- methoxy-4-methylcoumarin as substrate after 45 mins by LC/MS/MS analysis; format: ADME, Microsome
Cytochrome P450 2C9 = Cytochrome P450 2C9 (Homo sapiens, UniProt P11712); assay: Inhibition of CYP2C9 in human liver microsomes using 7-methoxy-4-(trifluoromethyl)-coumarin as substrate after 45 mins by LC/MS/MS analysis; format: ADME, Microsome
[3] = Metabolic stability in rat liver microsomes at 1 uM up to 60 mins by LC/MS/MS analysis relative to hepatic blood flow; format: ADME, Microsome; conditions: read-out: Stability
Cytochrome P450 2C19 = Cytochrome P450 2C19 (Homo sapiens, UniProt P33261); assay: Inhibition of CYP2C19 in human liver microsomes using 7-ethoxy-3-cyanocoumarin as substrate after 45 mins by LC/MS/MS analysis; format: ADME, Microsome
[4] = Metabolic stability in human liver microsomes at 1 uM up to 60 mins by LC/MS/MS analysis relative to hepatic blood flow; format: ADME, Microsome; conditions: read-out: Stability
[5] = target: Voltage-gated inwardly rectifying potassium channel KCNH2 (Homo sapiens, UniProt Q12809); assay: Inhibition of human ERG expressed in HEK 293 cells by PatchXpress assay; format: cell-based, HEK293
[6] = Mean resident time in jugular and femoral vein precannulated Sprague-Dawley rat at 1 mg/kg, iv by LC/MS/MS analysis; format: ADME, organism-based; set-up: dose 1 mg/kg, route intravenous; conditions: in vivo
[7] = Oral bioavailability in jugular and femoral vein precannulated Sprague-Dawley rat plasma at 5 mg/kg by LC/MS/MS analysis; format: ADME, organism-based
[8] = Volume of distribution at steady state in jugular and femoral vein precannulated Sprague-Dawley rat at 1 mg/kg, iv by LC/MS/MS analysis; format: ADME, organism-based; set-up: dose 1 mg/kg, route intravenous; conditions: in vivo, read-out: Vdss
Rattus norvegicus = assay: Clearance in jugular and femoral vein precannulated Sprague-Dawley rat at 1 mg/kg, iv by LC/MS/MS analysis relative to hepatic blood flow; format: ADME, organism-based, Liver; set-up: dose 1 mg/kg, route intravenous; conditions: in vivo

Sequence of Sodium/hydrogen exchanger 1 (P19634 whole entry): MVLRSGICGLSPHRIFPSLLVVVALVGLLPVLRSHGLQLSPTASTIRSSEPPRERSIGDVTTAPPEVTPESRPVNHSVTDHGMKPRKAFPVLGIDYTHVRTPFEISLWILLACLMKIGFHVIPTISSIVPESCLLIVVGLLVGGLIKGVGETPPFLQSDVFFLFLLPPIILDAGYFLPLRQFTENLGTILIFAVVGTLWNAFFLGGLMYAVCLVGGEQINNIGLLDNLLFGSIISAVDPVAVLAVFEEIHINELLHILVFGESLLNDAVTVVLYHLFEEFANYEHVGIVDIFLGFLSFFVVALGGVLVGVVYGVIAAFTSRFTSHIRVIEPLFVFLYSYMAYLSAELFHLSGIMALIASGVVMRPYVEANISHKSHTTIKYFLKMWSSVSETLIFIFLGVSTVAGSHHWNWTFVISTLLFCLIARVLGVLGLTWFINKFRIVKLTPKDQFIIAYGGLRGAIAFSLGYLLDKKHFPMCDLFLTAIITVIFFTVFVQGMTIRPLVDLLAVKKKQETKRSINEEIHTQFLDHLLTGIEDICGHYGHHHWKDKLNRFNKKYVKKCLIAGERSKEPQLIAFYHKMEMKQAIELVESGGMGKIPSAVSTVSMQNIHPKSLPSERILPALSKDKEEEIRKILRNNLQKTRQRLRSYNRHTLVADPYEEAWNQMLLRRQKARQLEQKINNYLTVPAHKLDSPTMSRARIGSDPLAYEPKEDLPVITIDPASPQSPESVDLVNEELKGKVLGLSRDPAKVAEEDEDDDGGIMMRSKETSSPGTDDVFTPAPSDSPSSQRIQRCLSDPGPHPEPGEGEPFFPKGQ
Sequence of Cytochrome P450 3A4 (P08684 whole entry): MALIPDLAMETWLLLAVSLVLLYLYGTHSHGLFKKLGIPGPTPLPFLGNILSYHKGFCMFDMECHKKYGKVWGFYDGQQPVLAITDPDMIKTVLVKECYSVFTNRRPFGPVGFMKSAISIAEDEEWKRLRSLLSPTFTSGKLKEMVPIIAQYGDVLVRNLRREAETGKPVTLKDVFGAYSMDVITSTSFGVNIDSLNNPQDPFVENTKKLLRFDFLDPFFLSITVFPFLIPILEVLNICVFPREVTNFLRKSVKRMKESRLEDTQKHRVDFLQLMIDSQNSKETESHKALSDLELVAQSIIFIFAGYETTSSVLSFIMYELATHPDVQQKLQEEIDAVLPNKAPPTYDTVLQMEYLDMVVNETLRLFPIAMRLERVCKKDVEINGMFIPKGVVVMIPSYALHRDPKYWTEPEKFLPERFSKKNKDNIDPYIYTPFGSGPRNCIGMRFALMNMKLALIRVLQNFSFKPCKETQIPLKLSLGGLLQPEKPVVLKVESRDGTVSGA
Sequence of Cytochrome P450 2C19 (P33261 whole entry): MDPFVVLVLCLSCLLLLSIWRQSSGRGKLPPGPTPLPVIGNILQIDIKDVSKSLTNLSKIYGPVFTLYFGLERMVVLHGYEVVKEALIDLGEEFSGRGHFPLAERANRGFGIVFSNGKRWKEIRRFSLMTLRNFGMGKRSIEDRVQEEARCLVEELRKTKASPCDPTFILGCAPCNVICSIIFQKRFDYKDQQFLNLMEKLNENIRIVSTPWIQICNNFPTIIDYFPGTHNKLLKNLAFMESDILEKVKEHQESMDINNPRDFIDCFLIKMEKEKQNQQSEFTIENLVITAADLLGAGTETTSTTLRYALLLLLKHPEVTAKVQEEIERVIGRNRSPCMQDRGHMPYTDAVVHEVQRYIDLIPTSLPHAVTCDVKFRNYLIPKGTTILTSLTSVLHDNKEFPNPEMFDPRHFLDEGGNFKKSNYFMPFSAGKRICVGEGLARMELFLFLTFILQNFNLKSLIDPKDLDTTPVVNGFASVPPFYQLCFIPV
Sequence of Cytochrome P450 2C9 (P11712 whole entry): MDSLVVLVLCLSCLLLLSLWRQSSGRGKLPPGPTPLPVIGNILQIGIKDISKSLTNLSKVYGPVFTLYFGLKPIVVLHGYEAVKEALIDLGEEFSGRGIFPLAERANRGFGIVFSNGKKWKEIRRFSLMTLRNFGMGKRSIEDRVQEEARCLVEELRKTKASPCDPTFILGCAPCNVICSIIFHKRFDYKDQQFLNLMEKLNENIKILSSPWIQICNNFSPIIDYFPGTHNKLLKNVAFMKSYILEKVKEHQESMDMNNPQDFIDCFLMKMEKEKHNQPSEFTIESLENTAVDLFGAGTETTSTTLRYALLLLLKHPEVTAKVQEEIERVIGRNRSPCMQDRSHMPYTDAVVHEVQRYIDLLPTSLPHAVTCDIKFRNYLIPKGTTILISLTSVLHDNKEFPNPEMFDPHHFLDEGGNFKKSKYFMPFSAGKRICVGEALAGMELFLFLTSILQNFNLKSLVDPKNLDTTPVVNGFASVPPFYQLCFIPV
Sequence of Cytochrome P450 2D6 (P10635 whole entry): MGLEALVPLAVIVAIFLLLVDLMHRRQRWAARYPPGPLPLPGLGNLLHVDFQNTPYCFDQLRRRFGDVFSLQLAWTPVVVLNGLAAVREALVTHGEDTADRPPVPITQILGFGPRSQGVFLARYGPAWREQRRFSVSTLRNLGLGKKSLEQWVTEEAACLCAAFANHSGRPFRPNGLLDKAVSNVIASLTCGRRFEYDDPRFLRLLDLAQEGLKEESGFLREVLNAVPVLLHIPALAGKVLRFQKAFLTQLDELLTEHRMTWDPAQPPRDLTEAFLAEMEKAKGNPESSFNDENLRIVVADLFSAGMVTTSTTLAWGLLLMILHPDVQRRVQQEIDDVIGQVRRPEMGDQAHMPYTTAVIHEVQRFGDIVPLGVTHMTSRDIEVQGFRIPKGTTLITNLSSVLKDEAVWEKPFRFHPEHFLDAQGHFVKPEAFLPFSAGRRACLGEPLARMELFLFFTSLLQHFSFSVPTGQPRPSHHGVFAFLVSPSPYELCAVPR
Sequence of Voltage-gated inwardly rectifying potassium channel KCNH2 (Q12809 whole entry): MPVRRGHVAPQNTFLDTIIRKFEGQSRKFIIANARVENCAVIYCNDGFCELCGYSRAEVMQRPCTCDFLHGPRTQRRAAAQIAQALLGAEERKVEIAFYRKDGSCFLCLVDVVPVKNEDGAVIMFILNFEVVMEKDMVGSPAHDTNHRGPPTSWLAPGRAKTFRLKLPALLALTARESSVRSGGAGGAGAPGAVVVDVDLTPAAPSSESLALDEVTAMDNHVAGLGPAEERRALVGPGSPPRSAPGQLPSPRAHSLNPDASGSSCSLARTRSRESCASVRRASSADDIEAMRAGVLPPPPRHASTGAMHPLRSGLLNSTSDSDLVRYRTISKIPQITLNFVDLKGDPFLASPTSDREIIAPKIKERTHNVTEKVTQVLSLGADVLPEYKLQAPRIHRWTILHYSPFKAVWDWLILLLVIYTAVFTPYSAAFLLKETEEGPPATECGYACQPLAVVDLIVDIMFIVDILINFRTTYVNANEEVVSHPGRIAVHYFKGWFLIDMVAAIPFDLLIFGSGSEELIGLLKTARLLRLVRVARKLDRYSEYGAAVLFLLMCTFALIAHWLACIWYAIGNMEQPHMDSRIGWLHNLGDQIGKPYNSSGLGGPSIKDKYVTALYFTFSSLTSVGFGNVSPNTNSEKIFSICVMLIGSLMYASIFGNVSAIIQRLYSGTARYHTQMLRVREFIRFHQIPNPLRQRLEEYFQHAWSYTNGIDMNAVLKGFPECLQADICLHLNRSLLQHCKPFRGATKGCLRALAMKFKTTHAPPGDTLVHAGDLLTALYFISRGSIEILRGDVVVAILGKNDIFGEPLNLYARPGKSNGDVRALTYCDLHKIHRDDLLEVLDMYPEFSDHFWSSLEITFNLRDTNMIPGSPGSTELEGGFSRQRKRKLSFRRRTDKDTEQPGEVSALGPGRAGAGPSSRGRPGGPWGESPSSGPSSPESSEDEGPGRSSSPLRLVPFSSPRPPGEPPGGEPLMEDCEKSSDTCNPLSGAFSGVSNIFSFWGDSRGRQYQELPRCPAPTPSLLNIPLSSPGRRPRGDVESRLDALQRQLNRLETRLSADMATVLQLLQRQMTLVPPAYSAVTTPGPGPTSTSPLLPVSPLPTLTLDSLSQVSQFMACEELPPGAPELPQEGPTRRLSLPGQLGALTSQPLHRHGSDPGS

`N=C(N)NC(=O)c1ccc(C2CCN(C(=O)c3cccc(Cl)c3)CC2)c(C(F)(F)F)c1` showed an IC50 [1] of 385 nM.

With `CC(=O)N1CCC(c2ccc(C(=O)NC(=N)N)cc2S(C)(=O)=O)CC1` the IC50 [1] was 22 nM.

Compound `CN(C)C(=O)c1ccc(C(=O)N2CCC(c3ccc(C(=O)NC(=N)N)cc3C(F)(F)F)CC2)cc1` has an IC50 [1] of 50 nM and a Papp [2] of less than 2 ×10⁻⁶ cm/s.

`CCC(=O)N1CCC(c2ccc(C(=O)NC(=N)N)cc2S(C)(=O)=O)CC1` gave an IC50 [1] of 29 nM.

Work on `N=C(N)NC(=O)c1ccc(C2CCN(C(=O)c3ccc(F)cc3)CC2)c(C(F)(F)F)c1` yielded an IC50 (Cytochrome P450 3A4) of 6000 nM, an IC50 (Cytochrome P450 2D6) greater than 30000 nM and an IC50 (Cytochrome P450 2C9) of 8000 nM. It also gave a hepatic extraction ratio at 1 h, 1 µM [3] of 0.3, a Papp [2] of no less than 2 ×10⁻⁶ cm/s and an IC50 (Cytochrome P450 2C19) of 11000 nM. The hepatic extraction ratio at 1 h, 1 µM [4] was 0.32.

In the case of `CCCC(=O)N1CCC(c2ccc(C(=O)NC(=N)N)cc2C(F)(F)F)CC1`, the IC50 [1] is reported as 29 nM.

`CNS(=O)(=O)c1ccc(C(=O)N2CCC(c3ccc(C(=O)NC(=N)N)cc3C(F)(F)F)CC2)cc1` gave an IC50 [1] of 30 nM and a Papp [2] of less than 2 ×10⁻⁶ cm/s.

In the case of `N=C(N)NC(=O)c1ccc(C2CCN(C(=O)c3ccc(O)nc3)CC2)c(C(F)(F)F)c1`, the IC50 (Cytochrome P450 3A4) is reported as greater than 30000 nM, the IC50 (Cytochrome P450 2D6) is reported as greater than 30000 nM and the IC50 [1] is reported as 19 nM. The IC50 (Cytochrome P450 2C9) was 29000 nM, the hepatic extraction ratio at 1 h, 1 µM [3] was 0.1 and the Papp [2] was less than 2 ×10⁻⁶ cm/s. The IC50 (Cytochrome P450 2C19) was greater than 30000 nM and the hepatic extraction ratio at 1 h, 1 µM [4] was 0.18.

With `Cn1cncc1C(=O)N1CCC(c2ccc(C(=O)NC(=N)N)cc2C(F)(F)F)CC1` the IC50 (Cytochrome P450 3A4) was 3000 nM, the IC50 (Cytochrome P450 2D6) was greater than 30000 nM and the IC50 [1] was 18 nM. The IC50 (Cytochrome P450 2C9) was 25000 nM, the hepatic extraction ratio at 1 h, 1 µM [3] was less than 0.056 and the Papp [2] was less than 2 ×10⁻⁶ cm/s. The IC50 (Cytochrome P450 2C19) was 15000 nM and the hepatic extraction ratio at 1 h, 1 µM [4] was 0.23.

With `CC(=O)N1CCC(c2cc(C)c(C(=O)NC(=N)N)cc2C(F)(F)F)CC1` the IC50 [1] was 5 nM and the IC50 [5] was 7000 nM.

`N=C(N)NC(=O)c1ccc(N2CCN(C(=O)c3ccc[nH]3)CC2)c(C(F)(F)F)c1` [SABIPORIDE] showed an MRT [6] of 1.3 h, a bioavailability [7] of 42% and a Vd [8] of 1.3 L/kg. The IC50 (Cytochrome P450 3A4) was 7000 nM, the IC50 [1] was 28 nM and the CL (Rattus norvegicus) was 24%. It also gave an IC50 (Cytochrome P450 2C19) of 9000 nM.

For `N=C(N)NC(=O)c1ccc(C2CCN(C(=O)c3ccc(-c4ccccc4)cc3)CC2)c(C(F)(F)F)c1`, the IC50 [1] was 4700 nM.

`N=C(N)NC(=O)c1cnn(-c2cccc3ncccc23)c1C1CC1` [ZONIPORIDE] showed an MRT [6] of 0.6 h, a bioavailability [7] of 5% and a Vd [8] of 2.8 L/kg. It also gave a CL (Rattus norvegicus) of 105%.

In the case of `N=C(N)NC(=O)c1ccc(C2CCN(C(=O)c3ccc(-n4ccnc4)cc3)CC2)c(C(F)(F)F)c1`, the IC50 [1] is reported as 65 nM.

Work on `COc1ccc(C(=O)N2CCC(c3ccc(C(=O)NC(=N)N)cc3C(F)(F)F)CC2)cc1` yielded an IC50 [1] of 132 nM and a Papp [2] of no less than 2 ×10⁻⁶ cm/s.

`N=C(N)NC(=O)c1ccc(C2CCN(C(=O)C3CCCC3)CC2)c(C(F)(F)F)c1` showed an IC50 [1] of 64 nM.

`Cc1cc(C(=O)N2CCC(c3ccc(C(=O)NC(=N)N)cc3C(F)(F)F)CC2)nn1C` showed an IC50 [1] of 27 nM, a hepatic extraction ratio at 1 h, 1 µM [3] of 0.78 and a Papp [2] of less than 2 ×10⁻⁶ cm/s. It also gave a hepatic extraction ratio at 1 h, 1 µM [4] of 0.68.

`CC(C)C(=O)N1CCC(c2ccc(C(=O)NC(=N)N)cc2C(F)(F)F)CC1` showed an IC50 (Cytochrome P450 3A4) of 400 nM, an IC50 (Cytochrome P450 2D6) greater than 30000 nM and an IC50 [1] of 28 nM. The IC50 (Cytochrome P450 2C9) was 7000 nM, the hepatic extraction ratio at 1 h, 1 µM [3] was 0.39 and the Papp [2] was no less than 2 ×10⁻⁶ cm/s. For the same compound, the hepatic extraction ratio at 1 h, 1 µM [4] was less than 0.11.

`N=C(N)NC(=O)c1ccc(C2CCN(C(=O)c3ccncc3)CC2)c(C(F)(F)F)c1` gave an IC50 (Cytochrome P450 3A4) greater than 30000 nM, an IC50 (Cytochrome P450 2D6) of 11000 nM and an IC50 [1] of 18 nM. The IC50 (Cytochrome P450 2C9) was 400 nM, the hepatic extraction ratio at 1 h, 1 µM [3] was 0.12 and the Papp [2] was no less than 2 ×10⁻⁶ cm/s. The IC50 (Cytochrome P450 2C19) was 60 nM and the hepatic extraction ratio at 1 h, 1 µM [4] was less than 0.11.

`CS(=O)(=O)c1ccccc1C(=O)N1CCC(c2ccc(C(=O)NC(=N)N)cc2C(F)(F)F)CC1` gave an IC50 [1] of 58 nM.

`CC(C)(C)C(=O)N1CCC(c2ccc(C(=O)NC(=N)N)cc2C(F)(F)F)CC1` showed an MRT [6] of 1.5 h, a Vd [8] of 1.8 L/kg and an IC50 (Cytochrome P450 2D6) greater than 30000 nM. The IC50 [1] was 72 nM, the CL (Rattus norvegicus) was 29% and the IC50 (Cytochrome P450 2C9) was 17000 nM. The Papp [2] was no less than 2 ×10⁻⁶ cm/s.

In the case of `N=C(N)NC(=O)c1ccc(C2CCN(C(=O)c3ccc(Cl)cc3)CC2)c(C(F)(F)F)c1`, the IC50 [1] is reported as 306 nM.
